In ChEMBL document CHEMBL4257549, “Design, synthesis and biological evaluation of benzimidazole-rhodanine conjugates as potent topoisomerase II inhibitors” (Medchemcomm, 2018):
Active and inactive are the calls of the source. The rule behind the calls is not given here.

Assays:
HeLa = test: Cytotoxicity against human HeLa cells after 48 hrs by MTT assay; format: functional, cell-based
Procedure, shortened: (§1)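 Cells seeded at 5000 per well, left overnight, then exposed to compound at 0–50 μM for 48 h. MTT (20 μL of 2.5 mg mL−1) added for a further 4 h at 37 °C, formazan dissolved in DMSO, absorbance read at 570 nm. Quadruplicate wells, N > 2 determinations, mean IC50 taken as the concentration reducing cell number to 50%.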

HL-60 = test: Cytotoxicity against human HL60 cells after 48 hrs by MTT assay; format: functional, cell-based; conditions: HL-60, 48 h; procedure, shortened: as §1
MDA-MB-231 = test: Cytotoxicity against human MDA-MB-231 cells after 48 hrs by MTT assay; format: functional, cell-based; conditions: MDA-MB-231, 48 h; procedure, shortened: as §1
Raji = test: Cytotoxicity against human Raji cells after 48 hrs by MTT assay; format: functional, cell-based; procedure, shortened: as §1
PC-3 = test: Cytotoxicity against human PC3 cells after 48 hrs by MTT assay; format: functional, cell-based; conditions: PC-3, 48 h; procedure, shortened: as §1
A549 = test: Cytotoxicity against human A549 cells after 48 hrs by MTT assay; format: functional, cell-based; conditions: A549, 48 h; procedure, shortened: as §1
Homo sapiens [1] = species on record: Homo sapiens; test: Inhibition of human topoisomerase 2-mediated pBR322 DNA relaxation at 20 uM after 30 mins by agarose gel electrophoresis
Homo sapiens [2] = species on record: Homo sapiens; test: Inhibition of human topoisomerase 2-mediated pBR322 DNA relaxation at 10 uM after 30 mins by agarose gel electrophoresis
[3] = target: T1, DNA topoisomerase 1 (Homo sapiens) (UniProt P11387); test: Inhibition of topoisomerase 1 (unknown origin)-mediated pBR322 DNA relaxation at 50 uM after 30 mins by agarose gel electrophoresis
T1 sequence (whole entry): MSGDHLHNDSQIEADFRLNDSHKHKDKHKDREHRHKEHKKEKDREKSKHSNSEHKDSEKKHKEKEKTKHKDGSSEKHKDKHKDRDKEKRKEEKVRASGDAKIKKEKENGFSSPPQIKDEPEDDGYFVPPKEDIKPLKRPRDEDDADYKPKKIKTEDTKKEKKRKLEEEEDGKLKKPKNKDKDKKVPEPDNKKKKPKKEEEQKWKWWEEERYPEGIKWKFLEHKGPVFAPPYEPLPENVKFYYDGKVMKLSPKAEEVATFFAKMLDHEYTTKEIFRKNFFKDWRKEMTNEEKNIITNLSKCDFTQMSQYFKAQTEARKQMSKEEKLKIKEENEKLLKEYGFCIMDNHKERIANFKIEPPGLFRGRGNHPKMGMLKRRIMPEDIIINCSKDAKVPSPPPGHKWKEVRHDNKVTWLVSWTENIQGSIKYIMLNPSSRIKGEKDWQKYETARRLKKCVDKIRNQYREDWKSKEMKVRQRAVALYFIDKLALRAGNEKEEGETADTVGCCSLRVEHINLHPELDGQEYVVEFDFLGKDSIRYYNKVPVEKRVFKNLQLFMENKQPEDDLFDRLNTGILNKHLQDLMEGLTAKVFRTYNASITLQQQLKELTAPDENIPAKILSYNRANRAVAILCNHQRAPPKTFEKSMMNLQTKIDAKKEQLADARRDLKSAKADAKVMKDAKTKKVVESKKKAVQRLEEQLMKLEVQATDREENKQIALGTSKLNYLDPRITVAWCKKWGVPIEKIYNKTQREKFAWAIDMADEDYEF
Procedure, shortened: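 Topo I relaxation of pBR322 with compound at 30 min, 37 °C, camptothecin positive control. Stopped with SDS/bromophenol blue/glycerol dye, run on 1% agarose in TAE for 1.5 h, Ged Red stained, UV visualized.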

Homo sapiens [4] = species on record: Homo sapiens; test: Inhibition of human topoisomerase 2-mediated pBR322 DNA relaxation at 50 uM after 30 mins by agarose gel electrophoresis
Procedure, shortened: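 Relaxation of 200 ng supercoiled pBR322 by 1 U Topo II (TopoGEN) in 20 μL buffer: 50 mM Tris-HCl pH 8.0, 150 mM NaCl, 10 mM MgCl2, 2 mM ATP, 0.5 mM DTT, 30 μg/mL BSA. Incubated 30 min at 37 °C, stopped with sarcosyl/glycerol dye. Products run on 1% agarose in TAE (1.5 h, 75 V), Ged Red stained, UV imaged; etoposide positive control.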

`O=C(O)CN1C(=O)/C(=C/c2nc3ccccc3n2CC(=O)c2ccc(F)cc2)SC1=S` gave an IC50 (HeLa) of 14.8 µM, an IC50 (HL-60) of 3.96 µM and an IC50 (MDA-MB-231) of 6.31 µM. For the same molecule, the IC50 (Raji) was 8.24 µM, the IC50 (PC-3) was 9.87 µM and the IC50 (A549) was 12.8 µM. The inhibition (Homo sapiens [1]) was “Active”, the inhibition (Homo sapiens [2]) was “Active” and the inhibition [3] was “inactive”.
For `COc1ccc(C(=O)Cn2c(/C=C3\SC(=S)N(CC(=O)O)C3=O)nc3ccccc32)cc1`, the IC50 (HeLa) was 26.7 µM, the IC50 (HL-60) was 5.44 µM and the IC50 (MDA-MB-231) was 12.9 µM. It also gave an IC50 (Raji) of 6.32 µM, an IC50 (PC-3) of 8.75 µM and an IC50 (A549) of 5.15 µM. For the same molecule, the inhibition (Homo sapiens [1]) was “inactive” and the inhibition [3] was “inactive”.
For `O=C(O)CN1C(=O)/C(=C/c2nc3ccccc3n2Cc2ccc([N+](=O)[O-])cc2)SC1=S`, the IC50 (HeLa) was 18.6 µM, the IC50 (HL-60) was 5.32 µM and the IC50 (MDA-MB-231) was 7.76 µM. For the same molecule, the IC50 (Raji) was 2.51 µM, the IC50 (PC-3) was 8.27 µM and the IC50 (A549) was 11.4 µM. For the same molecule, the inhibition (Homo sapiens [1]) was “inactive” and the inhibition [3] was “inactive”.
Molecule `O=C(O)CN1C(=O)/C(=C/c2nc3ccccc3n2Cc2ccc(Br)cc2F)SC1=S` has an IC50 (HeLa) greater than 50 µM, an IC50 (HL-60) of 6.42 µM and an IC50 (MDA-MB-231) of 28.4 µM. It also gave an IC50 (Raji) of 11.4 µM, an IC50 (PC-3) of 21.1 µM and an IC50 (A549) of 27.3 µM. For the same molecule, the inhibition (Homo sapiens [1]) was “inactive”, the inhibition (Homo sapiens [4]) was “Active” and the inhibition [3] was “inactive”.
With `Cc1ccc(Cn2c(/C=C3\SC(=S)N(CC(=O)O)C3=O)nc3ccc(Cl)cc32)cc1` the IC50 (HeLa) was 11 µM, the IC50 (HL-60) was 2.84 µM and the IC50 (MDA-MB-231) was 3.96 µM. The IC50 (Raji) was 2.79 µM, the IC50 (PC-3) was 1.52 µM and the IC50 (A549) was 9.97 µM. The inhibition (Homo sapiens [1]) was “Active”, the inhibition (Homo sapiens [4]) was “Active” and the inhibition [3] was “inactive”.
`Cc1ccc(Cn2c(/C=C3\SC(=S)NC3=O)nc3ccccc32)cc1` gave an IC50 (HeLa) of 25.2 µM, an IC50 (HL-60) of 2.66 µM and an IC50 (MDA-MB-231) of 6.42 µM. It also gave an IC50 (Raji) of 4.48 µM, an IC50 (PC-3) of 9.78 µM and an IC50 (A549) of 5.31 µM. For the same molecule, the inhibition (Homo sapiens [1]) was “Active” and the inhibition [3] was “inactive”.
Molecule `CC[C@@]1(O)C(=O)OCc2c1cc1n(c2=O)Cc2cc3ccccc3nc2-1` [CAMPTOTHECIN] has an IC50 (HeLa) greater than 50 µM, an IC50 (HL-60) of 0.42 µM and an IC50 (MDA-MB-231) of 16.4 µM. For the same molecule, the IC50 (Raji) was 3.27 µM, the IC50 (PC-3) was 18.2 µM and the IC50 (A549) was 2.21 µM.
`CCn1c(/C=C2\SC(=S)N(CC(=O)O)C2=O)nc2ccccc21` gave an IC50 (HeLa) of 3.52 µM, an IC50 (HL-60) of 2.12 µM and an IC50 (MDA-MB-231) of 1.88 µM. The IC50 (Raji) was 5.56 µM, the IC50 (PC-3) was 3.25 µM and the IC50 (A549) was 9.44 µM. The inhibition (Homo sapiens [1]) was “inactive”, the inhibition (Homo sapiens [4]) was “Active” and the inhibition [3] was “inactive”.
`COc1ccc2c(c1)nc(/C=C1\SC(=S)N(CC(=O)O)C1=O)n2Cc1ccccc1F` gave an IC50 (HeLa) of 22.5 µM, an IC50 (HL-60) of 3.41 µM and an IC50 (MDA-MB-231) of 16.9 µM. For the same molecule, the IC50 (Raji) was 11.5 µM, the IC50 (PC-3) was 24.7 µM and the IC50 (A549) was 18.4 µM. The inhibition (Homo sapiens [1]) was “inactive”, the inhibition (Homo sapiens [4]) was “Active” and the inhibition [3] was “inactive”.
With `O=C(O)CCN1C(=O)/C(=C/c2nc3ccccc3n2Cc2ccccc2F)SC1=S` the IC50 (HeLa) was 26.5 µM, the IC50 (HL-60) was 5.72 µM and the IC50 (MDA-MB-231) was 9.53 µM. For the same molecule, the IC50 (Raji) was 11.3 µM, the IC50 (PC-3) was 28.6 µM and the IC50 (A549) was 18.7 µM. For the same molecule, the inhibition (Homo sapiens [1]) was “inactive” and the inhibition [3] was “inactive”.
In the case of `COc1cc(Cn2c(/C=C3\SC(=S)N(CC(=O)O)C3=O)nc3ccccc32)cc(OC)c1`, the IC50 (HeLa) is reported as 17.7 µM, the IC50 (HL-60) is reported as 1.41 µM and the IC50 (MDA-MB-231) is reported as 1.28 µM. For the same molecule, the IC50 (Raji) was 2.11 µM, the IC50 (PC-3) was 6.37 µM and the IC50 (A549) was 5.17 µM. The inhibition (Homo sapiens [1]) was “Active” and the inhibition (Homo sapiens [2]) was “Active”.
`COc1ccc2nc(/C=C3\SC(=S)N(CC(=O)O)C3=O)n(Cc3ccc(C)cc3)c2c1` gave an IC50 (HeLa) of 6.44 µM, an IC50 (HL-60) of 1.92 µM and an IC50 (MDA-MB-231) of 3.77 µM. It also gave an IC50 (Raji) of 10.8 µM, an IC50 (PC-3) of 16.2 µM and an IC50 (A549) of 23.6 µM. For the same molecule, the inhibition (Homo sapiens [1]) was “Active”, the inhibition (Homo sapiens [4]) was “Active” and the inhibition [3] was “inactive”.
